Assay results of several laboratories.
AKR1C2: Aldo-keto reductase family 1 member C2 (AKR1C2, Homo sapiens, UniProt P52895)
Neuronal acetylcholine receptor; alpha3/beta2: Neuronal acetylcholine receptor; alpha3/beta2 (Rattus norvegicus, UniProt P04757+P12390)

O=C(O)C(F)(OC(F)(F)C(F)(F)C(F)(F)F)C(F)(F)F (centres unmarked) — IC50 (AKR1C2; enzyme activity; inhibitor; fluorescence): 13.8 µM
O=C(NC[C@H]1C[C@@H]2CCN1C[C@@H]2CN1C[C@@H]2C[C@H](C1)c1cccc(=O)n1C2)c1ccc2c(c1)OCO2 — IC50 (Atypical kinase COQ8A, mitochondrial (COQ8A, Homo sapiens, UniProt Q8NI60); ligand displacement; TR-FRET): 13.7 µM
COC(=O)c1cc(N(C)C(=O)c2ccn3ncc(-c4ccc(C(=O)O)cc4)c3c2)ccc1Cl — IC50 (Vascular endothelial growth factor receptor 1 (FLT1, Homo sapiens, UniProt P17948); enzyme activity; inhibitor): > 30 µM
O=C(O)C(F)F — IC50 (AKR1C2; enzyme activity; inhibitor; fluorescence): > 50 µM
COc1ccc2c3c([nH]c2c1)CCN(C)CC3 — IC50 (Neuronal acetylcholine receptor; alpha3/beta2; ion current; antagonist; two-electrode voltage clamp; oocytes): 27.6 µM
CC[C@H](C)[C@H](NC(C)=O)C(=O)N[C@@H](CCC(=O)O)C(=O)N[C@H](C(=O)N[C@H](C=O)CC(=O)O)[C@@H](C)O — IC50 (Caspase-4 (Casp4, Mus musculus, UniProt P70343); enzyme activity; inhibitor): 0.162 µM
COc1ccc2[nH]c3c(c2c1)CCN(C)CC3 — IC50 (Neuronal acetylcholine receptor; alpha3/beta2; ion current; antagonist; two-electrode voltage clamp; oocytes): 28.3 µM
CNC(=O)c1ccc(-c2cnn3ccc(C(=O)N(C)c4ccc(Cl)c(C(=O)OC)c4)cc23)cc1 — IC50 (Serine/threonine-protein kinase Nek11 (NEK11, Homo sapiens, UniProt Q8NG66); enzyme activity; inhibitor): > 30 µM
